Data taken from the array DNA melting data of Ke et al. (doi:10.1101/2024.01.08.574731).

Key:
[1] = melting temperature; fluorescence melt of hairpins on a sequencing array, two-state fit, raised by 9.35 °C to match UV melts; settings: sodium 0.088 M
Procedure, shortened: (§1)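 With Cy3 and quencher oligos annealed, library hairpins on a sequenced MiSeq flow cell were imaged for Cy3 fluorescence in 50 mM Na-HEPES pH 8.0, 25 mM NaCl, in 2.5 °C steps up to 60 °C. Melting temperature and folding enthalpy were derived from bootstrapped two-state fits of signals normalised to pre-quench Cy3 and to control constructs. Four replicates were combined by inverse variance, with fitted temperatures raised by 9.35 °C to match UV melts.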

[2] = folding enthalpy; higher = less favourable; fluorescence melt of hairpins on a sequencing array, two-state fit; settings: sodium 0.088 M
Procedure, shortened: as §1

GCTAGTCGAAAGACAAGC (((.(((....))).)))
Tm [1]: 51.8 °C
folding enthalpy [2]: -34.7 kcal/mol

GCTAGTGGAAACATTGGC ((.(.((....)).).))
Tm [1]: 28.2 °C
folding enthalpy [2]: -10.7 kcal/mol

GCTATAGGAAACCATAGC (((((.(....).)))))
Tm [1]: 35.6 °C
folding enthalpy [2]: -29.8 kcal/mol

GCTATCCGAAAGGAAGC (((.(((....))))))
Tm [1]: 46 °C
folding enthalpy [2]: -23.2 kcal/mol

GCTATCGAAAGATAAAGC ((((((....)))..)))
Tm [1]: 33.6 °C
folding enthalpy [2]: -23.9 kcal/mol

GCTATCGAAAGATTTAGC ((((((....)))..)))
Tm [1]: 32.7 °C
folding enthalpy [2]: -19.9 kcal/mol

GCTATCGGAAACGATGGC ((.((((....)))).))
Tm [1]: 52.9 °C
folding enthalpy [2]: -47.6 kcal/mol

GCTATGCGAAAGCAGGGC ((..(((....)))..))
Tm [1]: 54.8 °C
folding enthalpy [2]: -22.2 kcal/mol

GCTATGCGAAAGCATTGC ((.((((....)))).))
Tm [1]: 60.3 °C
folding enthalpy [2]: -30.2 kcal/mol

GCTATGCGAAAGCCTGGC ((.(.((....)).).))
Tm [1]: 36.9 °C
folding enthalpy [2]: -18.8 kcal/mol

GCTATGCGAAAGCTGAGC (((..((....))..)))
Tm [1]: 47.4 °C
folding enthalpy [2]: -21.9 kcal/mol

GCTATTCGAAAGAAAAGC (((.(((....))).)))
Tm [1]: 39.1 °C
folding enthalpy [2]: -27.9 kcal/mol

GCTATTGGAAACAATAGC (((((((....)))))))
Tm [1]: 56 °C
folding enthalpy [2]: -47.7 kcal/mol

GCTATTGGAAACAGTAGC ((((.((....)).))))
Tm [1]: 42.9 °C
folding enthalpy [2]: -30 kcal/mol

GCTCAAACGAAAGTTAGC (((..(((....))))))
Tm [1]: 29.4 °C
folding enthalpy [2]: -22.6 kcal/mol

GCTCAACGAAAGTTAAGC (((.(((....))).)))
Tm [1]: 42 °C
folding enthalpy [2]: -26.4 kcal/mol

GCTCAAGAAATTGAGC ((((((....))))))
Tm [1]: 55.3 °C
folding enthalpy [2]: -34.1 kcal/mol

GCTCAAGGAAACTCGAGC ((((.((....)).))))
Tm [1]: 38.3 °C
folding enthalpy [2]: -30.5 kcal/mol

GCTCAATCGAAAGATAGC (((..(((....))))))
Tm [1]: 31.9 °C
folding enthalpy [2]: -11.6 kcal/mol

GCTCACCCGAAAGGGAGC (((..(((....))))))
Tm [1]: 50.2 °C
folding enthalpy [2]: -19.4 kcal/mol

GCTCACCGAAAGGTAAGC (((.(((....))).)))
Tm [1]: 48.6 °C
folding enthalpy [2]: -29.1 kcal/mol

GCTCACGAAAGTGACAGC ((((((....)))..)))
Tm [1]: 43.2 °C
folding enthalpy [2]: -14.8 kcal/mol

GCTCACGAAAGTGTCAGC ((((((....)))..)))
Tm [1]: 37.4 °C
folding enthalpy [2]: -17.4 kcal/mol

GCTCACGAAAGTGTGAGC ((((((....)))..)))
Tm [1]: 55.8 °C
folding enthalpy [2]: -34 kcal/mol

GCTCACGCGAAAGCGAGC (((..(((....))))))
Tm [1]: 47.8 °C
folding enthalpy [2]: -15.1 kcal/mol

GCTCACGGAAACGCGAGC ((((.((....)).))))
Tm [1]: 53.4 °C
folding enthalpy [2]: -51.9 kcal/mol

GCTCACTCGAAAGAGAGC (((..(((....))))))
Tm [1]: 41.6 °C
folding enthalpy [2]: -25.1 kcal/mol

GCTCAGCGAAAGCGAAGC (((..((....))..)))
Tm [1]: 43.3 °C
folding enthalpy [2]: -18.5 kcal/mol

GCTCAGCGAAAGCGGGGC ((.(.((....)).).))
Tm [1]: 59.9 °C
folding enthalpy [2]: -25.5 kcal/mol

GCTCAGCGAAAGCGTAGC (((..((....))..)))
Tm [1]: 49.7 °C
folding enthalpy [2]: -18.1 kcal/mol

GCTCAGCGAAAGCTAAGC (((.(((....))).)))
Tm [1]: 46.7 °C
folding enthalpy [2]: -40.3 kcal/mol

GCTCAGCGAAAGCTACGC ((..(((....)))..))
Tm [1]: 35 °C
folding enthalpy [2]: -11.4 kcal/mol

GCTCAGCGAAAGCTATGC ((..(((....)))..))
Tm [1]: 36.4 °C
folding enthalpy [2]: -12.6 kcal/mol

GCTCAGGGAAACCCGAGC ((((.((....)).))))
Tm [1]: 51.3 °C
folding enthalpy [2]: -35.8 kcal/mol

GCTCAGGGAAACTTGGGC ((.((.(....).)).))
Tm [1]: 35.3 °C
folding enthalpy [2]: -20.6 kcal/mol

GCTCAGTCGAAAGACAGC (((..(((....))))))
Tm [1]: 37.3 °C
folding enthalpy [2]: -15.3 kcal/mol

GCTCATCGAAAGATAAGC (((.(((....))).)))
Tm [1]: 39.6 °C
folding enthalpy [2]: -23.8 kcal/mol

GCTCATGCGAAAGCAAGC (((..(((....))))))
Tm [1]: 35 °C
folding enthalpy [2]: -10.8 kcal/mol

GCTCATGGAAACATAAGC (((.(((....))).)))
Tm [1]: 32 °C
folding enthalpy [2]: -18.2 kcal/mol

GCTCCAGGAAACTGGAAC (.(((((....))))).)
Tm [1]: 38.3 °C
folding enthalpy [2]: -18.7 kcal/mol

GCTCCCCGAAAGGGAAGC (((.(((....))).)))
Tm [1]: 56.5 °C
folding enthalpy [2]: -34 kcal/mol

GCTCCCCGAAAGGGTAGC (((.(((....))).)))
Tm [1]: 54 °C
folding enthalpy [2]: -21.7 kcal/mol

GCTCCCGAAAGGGCAGC ((((((....))).)))
Tm [1]: 55.2 °C
folding enthalpy [2]: -30.2 kcal/mol

GCTCCCGAAAGGGGCAGC ((((((....)))..)))
Tm [1]: 49.8 °C
folding enthalpy [2]: -12.5 kcal/mol

GCTCCCGAAAGGGGGAGC ((((((....)))..)))
Tm [1]: 64.5 °C
folding enthalpy [2]: -23.8 kcal/mol

GCTCCCGAAAGGGTAGC ((((((....))).)))
Tm [1]: 54.4 °C
folding enthalpy [2]: -32.2 kcal/mol

GCTCCCGAAAGGGTCAGC ((((((....)))..)))
Tm [1]: 41 °C
folding enthalpy [2]: -13.5 kcal/mol

GCTCCCTCGAAAGAGAGC (((..(((....))))))
Tm [1]: 35.6 °C
folding enthalpy [2]: -19.5 kcal/mol

GCTCCGCGAAAGCAGAGC ((((.((....)).))))
Tm [1]: 64 °C
folding enthalpy [2]: -31.6 kcal/mol

GCTCCGCGAAAGCAGTGC ((.(.((....)).).))
Tm [1]: 41.4 °C
folding enthalpy [2]: -12.5 kcal/mol

GCTCCGCGAAAGCCGAGC ((((.((....)).))))
Tm [1]: 58.4 °C
folding enthalpy [2]: -34.5 kcal/mol

GCTCCGCGAAAGCGCCGC ((..(((....)))..))
Tm [1]: 28.9 °C
folding enthalpy [2]: -6.58 kcal/mol

GCTCCGCGAAAGCGCGGC ((..(((....)))..))
Tm [1]: 44.8 °C
folding enthalpy [2]: -11.9 kcal/mol

GCTCCGCGAAAGCTAAGC (((..((....))..)))
Tm [1]: 30.7 °C
folding enthalpy [2]: -9.02 kcal/mol

GCTCCGGGAAACCGGAAC (.(((((....))))).)
Tm [1]: 43.2 °C
folding enthalpy [2]: -12.4 kcal/mol

GCTCCTCGAAAGAGTAGC (((.(((....))).)))
Tm [1]: 45.5 °C
folding enthalpy [2]: -32.1 kcal/mol

GCTCCTGGAAACAGGAAC (.(((((....))))).)
Tm [1]: 36.6 °C
folding enthalpy [2]: -19.3 kcal/mol

GCTCGAGGAAACCCGAGC (((((.(....).)))))
Tm [1]: 54.3 °C
folding enthalpy [2]: -30.9 kcal/mol

GCTCGAGGAAACTCGAAC (.(((((....))))).)
Tm [1]: 40.9 °C
folding enthalpy [2]: -18.1 kcal/mol

GCTCGCCGAAAGGCCAGC (((.(((....))).)))
Tm [1]: 50.5 °C
folding enthalpy [2]: -18.1 kcal/mol

GCTCGCGAAAGCGCTAGC ((((((....)))..)))
Tm [1]: 42.6 °C
folding enthalpy [2]: -11.9 kcal/mol

GCTCGGCGAAAGCAAAGC (((..((....))..)))
Tm [1]: 37.8 °C
folding enthalpy [2]: -16.4 kcal/mol

GCTCGGCGAAAGCAGTGC ((.(.((....)).).))
Tm [1]: 60.6 °C
folding enthalpy [2]: -11.7 kcal/mol

GCTCGGCGAAAGCCAAGC (((.(((....))).)))
Tm [1]: 52.4 °C
folding enthalpy [2]: -35.8 kcal/mol

GCTCGGCGAAAGCCTAGC (((.(((....))).)))
Tm [1]: 52.8 °C
folding enthalpy [2]: -40.8 kcal/mol

GCTCGGCGAAAGCCTGGC ((..(((....)))..))
Tm [1]: 53.8 °C
folding enthalpy [2]: -12.7 kcal/mol

GCTCGGGGAAACCCAAGC (((.(((....))).)))
Tm [1]: 45.3 °C
folding enthalpy [2]: -17.8 kcal/mol

GCTCGGGGAAACCCGGGC ((.((((....)))).))
Tm [1]: 59.2 °C
folding enthalpy [2]: -34.6 kcal/mol

GCTCGGGGAAACCTGGGC ((.(.((....)).).))
Tm [1]: 45.9 °C
folding enthalpy [2]: -18.5 kcal/mol

GCTCGTACGAAAGTAAGC (((..(((....))))))
Tm [1]: 39.3 °C
folding enthalpy [2]: -4.48 kcal/mol

GCTCGTCGAAAGACCAGC (((.(((....))).)))
Tm [1]: 45.1 °C
folding enthalpy [2]: -15.2 kcal/mol

GCTCGTGGAAACACGAAC (.(((((....))))).)
Tm [1]: 45.2 °C
folding enthalpy [2]: -14.6 kcal/mol

GCTCTAACGAAAGTTAGC (((..(((....))))))
Tm [1]: 33.8 °C
folding enthalpy [2]: -13.7 kcal/mol

GCTCTAGGAAACCAGAGC (((((.(....).)))))
Tm [1]: 44 °C
folding enthalpy [2]: -31.4 kcal/mol

GCTCTAGGAAACTGGAGC ((((.((....)).))))
Tm [1]: 49.6 °C
folding enthalpy [2]: -35.8 kcal/mol

GCTCTCCGAAAGGAAGC (((.(((....))))))
Tm [1]: 47.8 °C
folding enthalpy [2]: -25.8 kcal/mol

GCTCTCGAAAGAGAAAGC ((((((....)))..)))
Tm [1]: 40 °C
folding enthalpy [2]: -22.6 kcal/mol

GCTCTCGAAAGAGCAAGC ((((((....)))..)))
Tm [1]: 42.9 °C
folding enthalpy [2]: -12.2 kcal/mol

GCTCTCGAAAGAGGAAGC ((((((....)))..)))
Tm [1]: 38.4 °C
folding enthalpy [2]: -18.8 kcal/mol

GCTCTCGGAAACGAGAAC (.(((((....))))).)
Tm [1]: 41.8 °C
folding enthalpy [2]: -16 kcal/mol

GCTCTCGGAAACGAGGGC ((.((((....)))).))
Tm [1]: 58.7 °C
folding enthalpy [2]: -40 kcal/mol

GCTCTCTCGAAAGAGAGC (((..(((....))))))
Tm [1]: 60.3 °C
folding enthalpy [2]: -26.9 kcal/mol

GCTCTGAAAAGAGC (((((....)))))
Tm [1]: 57.8 °C
folding enthalpy [2]: -21.6 kcal/mol

GCTCTGCGAAAGCAAAGC (((.(((....))).)))
Tm [1]: 46.1 °C
folding enthalpy [2]: -29.9 kcal/mol

GCTCTGCGAAAGCAATGC ((..(((....)))..))
Tm [1]: 31.6 °C
folding enthalpy [2]: -10.5 kcal/mol

GCTCTGCGAAAGCACCGC ((..(((....)))..))
Tm [1]: 31.8 °C
folding enthalpy [2]: -8.79 kcal/mol

GCTCTGCGAAAGCAGCGC ((.((((....)))).))
Tm [1]: 57.6 °C
folding enthalpy [2]: -17.3 kcal/mol

GCTCTGCGAAAGCATTGC ((..(((....)))..))
Tm [1]: 40.5 °C
folding enthalpy [2]: -14.2 kcal/mol

GCTCTGCGAAAGCCAAGC (((..((....))..)))
Tm [1]: 34.8 °C
folding enthalpy [2]: -13.9 kcal/mol

GCTCTGCGAAAGCCGGGC ((.(.((....)).).))
Tm [1]: 41.7 °C
folding enthalpy [2]: -20.1 kcal/mol

GCTCTGCGAAAGCGGTGC ((.(.((....)).).))
Tm [1]: 54.4 °C
folding enthalpy [2]: -19 kcal/mol
